From ChEMBL document CHEMBL3822438, “Chlorin p6-Based Water-Soluble Amino Acid Derivatives as Potent Photosensitizers for Photodynamic Therapy” (J Med Chem, 2016)
≈ marks a conversion by molar mass, not a printed value. One block for each compound: values may come before it. Calls of active or inactive are those of the source. The rule behind the calls is not given here.

Experiments:
[1] = tested on: A-375; test: Phototoxicity in human A375 cells assessed as cell viability after 24 hrs followed by irradiation with diode laser at 10 J/cm'2 measured after 24 hrs by cell counting kit-8 based spectrophotometric analysis; format: functional; settings: Homo sapiens, A-375, light or radiation study, 24 h
Outline: (§1)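 Phototoxicity by CCK-8. Cells loaded with a range of compound concentrations for 24 h at 37 °C, irradiated with a 678 nm diode laser at 10 J/cm², then incubated a further 24 h. Viability read as absorbance at 450 nm after 1.5 h with CCK-8.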

[2] = Drug uptake in golgi apparatus of mouse B16F10 cells at 10 uM incubated in dark for 24 hrs by golgi tracker green dye based confocal microscopy; format: ADME, cell-based; settings: b16-f10, 24 h
[3] = tested on: B16-F10; test: Induction of apoptosis in mouse B16F10 cells assessed as early apoptotic cells at 5 uM after 24 hrs followed by irradiation with diode laser at 10 J/cm'2 by alexa fluor 488 annexin V/PI double staining based flow cytometry (reference value: 0.08%); format: functional
[4] = tested on: B16-F10; test: Phototoxicity in mouse B16F10 cells assessed as reduction in cell surviving fraction by irradiation with diode laser at 10 J/cm'2 at 5 uM after 24 hrs by cell counting kit-8 based spectrophotometric analysis; format: functional
Outline: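 B16-F10 cells exposed to 5 µM for 24 h, then given varying 678 nm laser light doses. After a further 24 h, survival fraction was read by CCK-8 absorbance at 450 nm.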

[5] = Ratio of IC50 for test compound to IC50 for verteporfin for dark toxicity in mouse B16F10 cells by cell counting kit-8 based spectrophotometric analysis; design: species or system B16-F10; settings: read-out: Ratio IC50
[6] = tested on: A-375; test: Dark toxicity in human A375 cells assessed as reduction in cell surviving fraction at 50 to 300 uM after 48 hrs by cell counting kit-8 based spectrophotometric analysis; settings: a-375, 48 h
Outline: (§2)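 Survival fraction measured in the dark by CCK-8 after 48 h exposure at 37 °C to 300 µM or 50 µM. Cells were in 10% FBS medium (A375 in DMEM, B16-F10 in RPMI 1640). Viability read as absorbance at 450 nm after 1.5 h with CCK-8.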

[7] = Antitumor activity against B16F10 cells implanted in C57BL/6 mouse assessed as survival time at 1 mg/kg, iv administered for 2 hrs followed by irradiation with laser at 150 J/cm'2 for 10 mins (reference value: 13 days); format: functional, B16-F10
[8] = Dark toxicity in mouse B16F10 cells assessed as cell viability after 48 hrs by cell counting kit-8 based spectrophotometric analysis; design: species or system B16-F10; settings: mouse, B16F10 cells
Outline: (§3)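 CCK-8 dark toxicity. 5×10^3 cells seeded in 10% FBS medium (A375 in DMEM, B16-F10 in RPMI 1640). Exposed to graded compound concentrations for 48 h at 37 °C, kept in the dark. Fresh medium and CCK-8 added for 1.5 h, then absorbance read at 450 nm to give IC50. Ratio is dark IC50 over IC50 under light.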

[9] = Dark toxicity in mouse B16F10 cells assessed as reduction in cell surviving fraction at 50 to 300 uM after 48 hrs by cell counting kit-8 based spectrophotometric analysis; settings: b16-f10, 48 h; outline: as §2
[10] = tested on: B16-F10; test: Induction of apoptosis in mouse B16F10 cells assessed as necrotic/late apoptotic cells at 5 uM after 24 hrs followed by irradiation with diode laser at 10 J/cm'2 by alexa fluor 488 annexin V/PI double staining based flow cytometry (reference value: 1.94%); format: functional
[11] = (§4) Phototoxicity in mouse B16F10 cells assessed as cell viability after 24 hrs followed by irradiation with diode laser at 10 J/cm'2 measured after 24 hrs by MTT assay; format: functional, cell-based, B16-F10; settings: Mus musculus, B16-F10, light or radiation study, 24 h
Outline: (§5)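 B16-F10 cells in RPMI 1640 with 10% FBS. Dark arm: compound for 48 h. Light arm: compound for 24 h, then 678 nm diode laser at 10 J/cm², then a further 24 h. Read-out by MTT for 4 h, formazan dissolved in DMSO, absorbance at 490 nm. Ratio is dark IC50 over light IC50.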

[12] = tested on: B16-F10; test: as §4; format: functional, cell-based; outline: as §5
[13] = tested on: A-375; test: Phototoxicity in human A375 cells assessed as reduction in cell surviving fraction by irradiation with diode laser at 10 J/cm'2 after 24 hrs by cell counting kit-8 based spectrophotometric analysis; format: functional
Outline: (§6)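 Survival fraction after PDT. Cells held 24 h at 2 µM or 0.2 µM, irradiated at 678 nm with 10 J/cm², then cultured another 24 h. Viability measured by CCK-8 at 450 nm.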

[14] = Ratio of IC50 for dark toxicity to IC50 for phototoxicity in human A375 cells by CCK-8 assay
[15] = tested on: B16-F10; test: Phototoxicity in mouse B16F10 cells assessed as reduction in cell surviving fraction by irradiation with diode laser at 10 J/cm'2 after 24 hrs by cell counting kit-8 based spectrophotometric analysis; format: functional; outline: as §6
[16] = Drug uptake in endoplasmic reticulum of mouse B16F10 cells at 10 uM incubated in dark for 24 hrs by ER tracker green dye based confocal microscopy; format: ADME, cell-based; settings: b16-f10, 24 h
[17] = Drug uptake in nucleus of mouse B16F10 cells at 10 uM incubated in dark for 24 hrs by confocal microscopy; format: ADME, cell-based; settings: b16-f10, 24 h
[18] = Aqueous solubility of the compound in PBS buffer at pH 7.4; format: physicochemical
[19] = Drug uptake in lysosomes of mouse B16F10 cells at 10 uM incubated in dark for 24 hrs by lyso tracker green dye based confocal microscopy; format: ADME, cell-based, Lysosome; settings: b16-f10, 24 h
[20] = tested on: B16-F10; test: Induction of apoptosis in mouse B16F10 cells assessed as necrotic/late apoptotic cells at 2 uM after 24 hrs followed by irradiation with diode laser at 10 J/cm'2 by alexa fluor 488 annexin V/PI double staining based flow cytometry (reference value: 1.94%); format: functional
[21] = tested on: B16-F10; test: Antitumor activity against B16F10 cells implanted in C57BL/6 mouse assessed as tumor growth inhibition at 1 mg/kg, iv administered for 2 hrs followed by irradiation with laser at 150 J/cm'2 for 10 mins; format: functional, organism-based
Outline: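 B16-F10 cells (2×10^4) inoculated subcutaneously into the right thigh of male C57BL/6 mice aged 6-8 weeks. Mice with tumours 6-8 mm in diameter were used, 5 per group. Irradiation at 678 nm diode laser, 250 mW/cm² for 10 min, 2 h after i.v. dosing. Tumour volume measured by caliper as (W²×L)/2. Survival recorded daily and analysed by Kaplan-Meier with log-rank test.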

[22] = Phototoxicity in mouse B16F10 cells assessed as cell viability after 24 hrs followed by irradiation with diode laser at 10 J/cm'2 measured after 24 hrs by cell counting kit-8 based spectrophotometric analysis; format: functional, B16-F10; settings: Mus musculus, B16-F10, light or radiation study, 24 h; outline: as §1
[23] = Ratio of IC50 for dark toxicity to IC50 for phototoxicity in human A375 cells; format: cell-based, A-375; settings: A375 cells, read-out: Ratio IC50; outline: as §3
[24] = Dark toxicity in mouse B16F10 cells assessed as cell viability after 48 hrs by MTT assay; format: cell-based, B16-F10; settings: mouse, B16F10 cells; outline: as §5
[25] = tested on: B16-F10; test: Induction of apoptosis in mouse B16F10 cells assessed as necrotic/late apoptotic cells after 24 hrs followed by irradiation with diode laser at 10 J/cm'2 by alexa fluor 488 annexin V/PI double staining based flow cytometry; format: functional, cell-based
[26] = Ratio of IC50 for dark toxicity to IC50 for phototoxicity in mouse B16F10 cells by MTT assay; format: cell-based, B16-F10; settings: B16F10 cells, read-out: Ratio IC50; outline: as §5
[27] = Drug uptake in mitochondria of mouse B16F10 cells at 10 uM incubated in dark for 24 hrs by mito tracker green FM dye based confocal microscopy; format: ADME; settings: b16-f10, 24 h
[28] = Dark toxicity in human A375 cells assessed as cell viability after 48 hrs by cell counting kit-8 based spectrophotometric analysis; design: species or system A-375; settings: human, A375 cells; outline: as §3
[29] = Ratio of IC50 for dark toxicity to IC50 for phototoxicity in mouse B16F10 cells by cell counting kit-8 based spectrophotometric analysis; design: species or system B16-F10; settings: B16F10 cells, read-out: Ratio IC50; outline: as §3
[30] = tested on: B16-F10; test: Induction of apoptosis in mouse B16F10 cells assessed as early apoptotic cells at 2 uM after 24 hrs followed by irradiation with diode laser at 10 J/cm'2 by alexa fluor 488 annexin V/PI double staining based flow cytometry (reference value: 0.08%); format: functional
[31] = Ratio of IC50 for test compound to IC50 for verteporfin for dark toxicity in human A375 cells by cell counting kit-8 based spectrophotometric analysis; design: species or system A-375; settings: read-out: Ratio IC50

Compound: C=Cc1c(C)c2cc3nc(c(C(=O)OC)c4[nH]c(cc5nc(cc1[nH]2)C(C)=C5CC)c(C)c4C(=O)OC)[C@@H](CCC(=O)N[C@@H](CC(=O)O)C(=O)O)[C@@H]3C
- IC50 [1]: 980 nM
- Drug uptake [2]: Active
- Activity [3]: 5.61%
- Activity [4]: Active
- selectivity ratio [5]: > 8.3
- Activity [6]: Non-toxic
- MST [7]: 21 days
- IC50 at 48 h [8]: > 300000 nM
- Activity [9]: Non-toxic
- Activity [10]: 82.05%
- IC50 [11]: 750 nM
- Activity [12]: Dose-dependent effect
- Activity [13]: Dose-dependent effect
- selectivity ratio [14]: > 306
- Activity [15]: Dose-dependent effect
- Drug uptake [16]: Active
- Drug uptake [17]: Not Active
- solubility [18]: 41.7 µM (≈ 30.3 µg/mL)
- Drug uptake [19]: Active
- Activity [20]: 68.23%
- TGI [21]: Active
- IC50 [22]: 680 nM
- selectivity ratio [23]: > 306
- IC50 at 48 h [24]: > 300000 nM
- Activity [25]: Dose-dependent effect
- selectivity ratio [26]: > 400
- Drug uptake [27]: Active
- IC50 at 48 h [28]: > 300000 nM
- selectivity ratio [29]: > 441
- Activity [30]: 0.3%
- selectivity ratio [31]: > 8.3

- solubility [18]: < 1.6 µM
Compound: C=Cc1c(C)c2cc3nc(c(C(=O)OC)c4[nH]c(cc5nc(cc1[nH]2)C(C)=C5CC)c(C)c4C(=O)OC)[C@@H](CCC(=O)O)[C@@H]3C
- IC50 [1]: 520 nM
- IC50 at 48 h [8]: 15700 nM
- IC50 [22]: 300 nM
- selectivity ratio [23]: 60.2
- IC50 at 48 h [28]: 31300 nM
- selectivity ratio [29]: 52.2

Compound: CCC1=C(C)c2cc3[nH]c(cc4nc(c(C(=O)OC)c5[nH]c(cc1n2)c(C)c5C(=O)OC)C(CCC(=O)O)=C4C)[C@@]1(C)C3=CC=C(C(=O)OC)[C@H]1C(=O)OC
- IC50 [1]: 1470 nM
- IC50 at 48 h [8]: 15300 nM
- IC50 [22]: 920 nM
- selectivity ratio [23]: 15.5
- IC50 at 48 h [28]: 22800 nM
- selectivity ratio [29]: 16.7

Compound: CCC1=C(C)c2cc3[nH]c(cc4nc(c(C(=O)OC)c5[nH]c(cc1n2)c(C)c5C(=O)OC)C(CCC(=O)N[C@@H](CC(=O)O)C(=O)O)=C4C)[C@@]1(C)C3=CC=C(C(=O)OC)[C@H]1C(=O)OC
- IC50 [1]: 3020 nM
- IC50 at 48 h [8]: 271000 nM
- IC50 [22]: 2290 nM
- selectivity ratio [23]: > 99.3
- IC50 at 48 h [28]: > 300000 nM
- selectivity ratio [29]: 118
